The text below walks through data of ChEMBL document CHEMBL3425405, “Discovery of Small Molecules for Up-Regulating the Translation of Antiamyloidogenic Secretase, a Disintegrin and Metalloproteinase 10 (ADAM10), by Binding to the G-Quadruplex-Forming Sequence in the 5' Untranslated Region (UTR) of Its mRNA” (J Med Chem, 2015).

A short description of series [1]: Binding affinity to 5'-end biotinylated ADAM10 A10-RNA QGRS (unknown origin) by surface plasmon resonance assay method. Put shortly:
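SPR with 5′-biotinylated A10-RNA-Wt or A10-RNA-Mut immobilized on a neutravidin chip in running buffer (50 mM Tris-HCl pH 7.5, 100 mM KCl). Ligand serial dilutions in running buffer injected at 20 μL/min for association, then dissociation. Chip regenerated with 50 mM NaOH between runs.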
In general terms: Surface plasmon resonance follows binding to a sensor surface in real time, without labels.

Series [2] is described as follows: Binding affinity to ADAM10 A10-RNA QGRS (unknown origin) assessed as reduction in RNA G-quadruplex bands at 0.5 to 10 fold excess compound level by native gel electrophoresis method. Put shortly: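 A10-RNA-Wt labeled with Cy3/Cy5 folded in 100 mM KCl, 10 mM Tris-HCl, 0.1 mM EDTA (pH 7.5): 95 °C for 5 min, then cooled to room temperature over 90 min. RNA (2 μM) incubated 5 min at room temperature in the dark with 0, 0.5, 1, 5 or 10-fold excess compound. Run on native 16% polyacrylamide gel at 4 °C.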

A short description of series [3]: Binding affinity to ADAM10 A10-RNA QGRS (unknown origin) by microscale thermophoresis method. On the technique in general: Microscale thermophoresis detects binding through changes in fluorescence in a small temperature gradient.
Series [4] has as its system HeLa. The experiment in a line: Binding affinity to ADAM10 A10-RNA QGRS (unknown origin) transfected in human HeLa cells assessed as increase in ADAM10 translation efficiency at 2 uM after 24 hrs by Renilla/firefly dual luciferase reporter assay. Type of series: cell-based. Put shortly: (§1)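 HeLa cells transfected with 0.8 μg A10-Wt, A10-Mut or A10-Del plasmid (G-quadruplex motif upstream of Renilla in psiCHECK-2). Screening: 24 h at a single 2 μM concentration. Follow-up: plasmid for 12 h, then 0, 0.5, 1 or 2.5 μM for 24 h. Renilla normalized to firefly, relative to untreated control; mean ± SD of three independent measurements.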
(In general: In a reporter assay the amount or activity of a reporter protein is the signal.)

A short description of series [5]: Toxicity against APP expressing HEK cells assessed as reduction in cell viability after 48 hrs by MTT assay. Type of series: cell-based, HEK293. The note with it: human.
The nature of series [6]: Toxicity against human HeLa cells assessed as reduction in cell viability after 24 hrs by MTT assay. Type of series: cell-based.
The test system of series [7] is HeLa. The experiment in a line: Toxicity against human HeLa cells assessed as effect on cell morphology at 0.5 to 2.5 uM after 24 hrs. Type of series: cell-based. Put shortly:
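HeLa cells inspected for cell number and morphology before the luciferase read-out, after reporter-plasmid transfection and 24 h exposure to 0, 0.5, 1 or 2.5 μM compound.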

Series [8] deals with HeLa. The experiment in a line: Binding affinity to ADAM10 A10-RNA QGRS (unknown origin) transfected in human HeLa cells assessed as increase in ADAM10 translation efficiency at 2.5 uM after 24 hrs by Renilla/firefly dual luciferase reporter assay. Type of series: cell-based. Put shortly:
as §1

In series [9] the test system is HeLa. The experiment in a line: Binding affinity to VEGF RNA QGRS (unknown origin) transfected in human HeLa cells assessed as increase in ADAM10 translation efficiency at 2.5 uM after 24 hrs by Renilla/firefly dual luciferase reporter assay. Type of series: cell-based. Put shortly: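 HeLa cells carrying luciferase reporter plasmids with the N-Ras, Bcl-2 or VEGF 5′-UTR quadruplex (or its mutant) treated with compound up to 2.5 μM for 24 h. Renilla/firefly luciferase activity then measured.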

Series [10] has as its system HeLa. The experiment in a line: Binding affinity to ADAM10 5'-UTR RNA QGRS (unknown origin) transfected in human HeLa cells assessed as increase in ADAM10 translation efficiency at 1 uM after 24 hrs by Renilla/firefly dual luciferase reporter assay. Type of series: cell-based. Put shortly: (§2)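 HeLa cells transfected with 0.8 μg 5′UTR-Wt or 5′UTR-Mut dual-luciferase plasmid. After 12 h, incubated 24 h with 0, 0.5, 1 or 2.5 μM compound. Renilla luciferase normalized to firefly and expressed relative to the ligand-free control; mean ± SD of three independent experiments, each in triplicate.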

For series [11], the system named is HeLa. The experiment in a line: Binding affinity to ADAM10 5'-UTR RNA QGRS (unknown origin) transfected in human HeLa cells assessed as increase in ADAM10 translation efficiency at 2.5 uM after 24 hrs by Renilla/firefly dual luciferase reporter assay. Type of series: cell-based. Put shortly: as §2
The test system of series [12] is HeLa. The experiment in a line: Binding affinity to ADAM10 5'-UTR mutant RNA QGRS (unknown origin) transfected in human HeLa cells assessed as increase in ADAM10 translation efficiency at 1 uM after 24 hrs by Renilla/firefly dual luciferase reporter assay. Type of series: cell-based. Summed up:
as §2

In series [13] the test system is HeLa. The experiment in a line: Binding affinity to ADAM10 5'-UTR mutant RNA QGRS (unknown origin) transfected in human HeLa cells assessed as increase in ADAM10 translation efficiency at 2.5 uM after 24 hrs by Renilla/firefly dual luciferase reporter assay. Type of series: cell-based. Put shortly:
as §2

The test system of series [14] is HEK-APP. The experiment in a line: Binding affinity to ADAM10 A10-RNA QGRS (unknown origin) transfected in HEK-APP cells assessed as increase in ADAM10 protein expression at 0.75 uM after 48 hrs by Western blotting method. Type of series: cell-based. Put shortly:
(§3)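 HEK-APP cells (DMEM, 10% FBS, 2 mM glutamine, 0.2 mg/mL G418) treated with 0, 0.5, 0.75, 1 or 1.5 μM compound for 48 h. Lysates in Tris/NaCl/EDTA/1% Triton buffer immunoblotted for ADAM10, APP and β-actin; conditioned medium blotted for sAPPα. Signal by densitometry, normalized to β-actin, relative to blank control; mean ± SD, three independent experiments.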

For series [15], the system named is HEK-APP. The experiment in a line: Binding affinity to ADAM10 A10-RNA QGRS (unknown origin) transfected in HEK-APP cells assessed as increase in ADAM10 protein expression at 1 uM after 48 hrs by Western blotting method. Type of series: cell-based. Put shortly: as §3
The test system of series [16] is HEK-APP. The experiment in a line: Binding affinity to ADAM10 A10-RNA QGRS (unknown origin) transfected in HEK-APP cells assessed as increase in ADAM10 protein expression at 1.5 uM after 48 hrs by Western blotting method. Type of series: cell-based. Put shortly:
as §3

A short description of series [17]: Drug accumulation in cytoplasm of APP expressing HEK cells at 2 uM after 2 hrs by confocal microscopy. Type of series: ADME, cell-based. The conditions noted are these: human, hek293, 2 h.
The subject of series [18] is HEK-APP. The experiment in a line: Binding affinity to ADAM10 A10-RNA QGRS (unknown origin) transfected in HEK-APP cells assessed as increase in sAPPalpha level at 1.5 uM after 48 hrs by Western blotting method. Type of series: cell-based. Summed up: as §3
Series [19] relates to HEK293. The experiment in a line: Reduction in Abeta40 protein production in APP expressing HEK cells at 1 uM after 48 hrs by ELISA method. Type of series: functional, Homo sapiens. Further details: scale not given: the % may be the effect or the level left. Summed up:
(§4)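 HEK-APP cells treated 48 h with increasing compound concentrations (0.75, 1, 1.5 μM). Secreted Aβ40 in equal amounts of conditioned medium quantified by sandwich ELISA. Values expressed relative to blank control; mean ± SD of three independent experiments.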

Series [20] relates to HEK293. The experiment in a line: Reduction in Abeta40 protein production in APP expressing HEK cells at 1.5 uM after 48 hrs by ELISA method. Type of series: functional, Homo sapiens. On the set-up: scale not given: the % may be the effect or the level left. Summed up: as §4
A short description of series [21]: Selectivity index, ratio of affinity to N-Ras RNA QGRS (unknown origin) to ADAM10 A10-Wt RNA QGRS (unknown origin) by Renilla/firefly dual luciferase reporter assay.
Series [22] is described as follows: Selectivity index, ratio of affinity to Bcl-2 RNA QGRS (unknown origin) to ADAM10 A10-Wt RNA QGRS (unknown origin) by Renilla/firefly dual luciferase reporter assay.

Calls of active or inactive are those of the source. The calls are words filed in the database; no cut-off is given here.

Turning to `CCn1c2ccccc2c2cc(/C=C/c3cc(N4CCN(C)CC4)c4ccccc4[n+]3C)ccc21.[I-]`, the Kd amounted to 6.1 µM in series [1] and 4.9 µM in series [3]. In series [2], the result was Active. For the same compound, the Activity with HeLa [4] is 138%; in the series on HeLa [7] it was “Non-toxic”; in the series with HeLa [8] it was 87.3%; in the series with HeLa [10], 22.5%; in the series with HeLa [11], 44.8%; in the series on HEK-APP [14], 55.1%. Also, the Activity stood at 76.8% in the series with HEK-APP [15], 92.9% with HEK-APP [16], 20.7% in the series with HEK293 [19] and 40.8% with HEK293 [20]. The IC50 at 48 h in series [5] amounted to 10.7 µM. For the same compound, the IC50 at 24 h in series [6] worked out at 20.9 µM. The result in the series on HeLa [9], in the series with HeLa [12] and in the series with HeLa [13] was inactive. Moreover, the Drug uptake entry in series [17] is “Active”. Moreover, the fold change (FC) in the series on HEK-APP [18] was found to be 3.3. The Selectivity Index in series [21] and in series [22] was 3 throughout.

The Kd is a measure of binding affinity in units of concentration. As a reminder, the IC50 is the concentration that inhibits the measured activity by half.
